For 76 sequences, folding enthalpy and Tm results are on record in the array DNA melting data of Ke et al. (doi:10.1101/2024.01.08.574731).

A short description of series [1]: folding enthalpy; higher = less favourable; fluorescence melt of hairpins on a sequencing array, two-state fit. The conditions noted are these: sodium 0.088 M. An outline of the steps: (§1)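 Hairpins were imaged by Cy3 fluorescence on a sequenced MiSeq flow cell with annealed Cy3 and quencher oligos, in 50 mM Na-HEPES pH 8.0, 25 mM NaCl, in 2.5 °C steps up to 60 °C. Bootstrapped two-state fits of normalised signals gave melting temperature and folding enthalpy. Four replicates were combined by inverse variance, and fitted temperatures were raised by 9.35 °C to match UV melts.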

The nature of series [2]: melting temperature; fluorescence melt of hairpins on a sequencing array, two-state fit, raised by 9.35 °C to match UV melts. The conditions noted are these: sodium 0.088 M. An outline of the steps:
as §1

As to GATCAGTAGTCTGATC ((((((....)))))), the folding enthalpy in series [1] is -37 kcal/mol. In addition, the Tm in series [2] came out at 50.2 °C.
For GATCAGTATCCTGATC ((((((....)))))), in that order: -33.3 kcal/mol and 48.7 °C.
On the same counts, the results for GATCAGTATCTGATC ((((((...)))))) are -34.9 kcal/mol and 48.5 °C.
In the case of GATCAGTCACCTGATC ((((((....)))))), the folding enthalpy in series [1] is -36.4 kcal/mol. In series [2], the Tm turned out to be 49.6 °C.
Regarding GATCAGTCGACTGATC ((((((....)))))), the folding enthalpy in series [1] is -53.5 kcal/mol. In addition, the Tm in series [2] came out at 55.5 °C.
On the same counts, the results for GATCAGTCTCCTGATC ((((((....)))))) are -39.1 kcal/mol and 49.4 °C.
For the sequence GATCAGTGAGCTGATC ((((((....)))))), the folding enthalpy in series [1] was -36.1 kcal/mol. The Tm in series [2] was found to be 56.2 °C.
Turning to GATCAGTGCACTGATC ((((((....)))))), the folding enthalpy in series [1] was -58.7 kcal/mol. Further, the Tm in series [2] is 56.3 °C.
On to GATCAGTGCTCTGATC ((((((....)))))), for which the folding enthalpy in series [1] is -26.4 kcal/mol. The Tm in series [2] turned out to be 52.1 °C.
On the same counts, the results for GATCAGTGGGCTGATC ((((((....)))))) are -48.6 kcal/mol and 54.4 °C.
With GATCAGTGTACTGATC ((((((....)))))), the folding enthalpy in series [1] was -33.1 kcal/mol. Moreover, the Tm in series [2] was 59.1 °C.
For GATCAGTTAACTGATC ((((((....)))))), in that order: -40.5 kcal/mol and 54.4 °C.
On the same counts, the results for GATCAGTTAGCTGATC ((((((....)))))) are -40.2 kcal/mol and 53.1 °C.
On to GATCAGTTTACTGATC ((((((....)))))), for which the folding enthalpy in series [1] is -49.2 kcal/mol. Besides, in series [2], the Tm was determined as 59.6 °C.
For GATCAGTTTCTGATC ((((((...)))))), the folding enthalpy in series [1] is -43.7 kcal/mol. In series [2], the Tm was 50.8 °C.
On to GATCATAAAAATGATC ((((((....)))))), for which the folding enthalpy in series [1] is -27.4 kcal/mol. Besides, the Tm in series [2] worked out at 36.8 °C.
For GATCATAACGATGATC ((((((....)))))), in that order: -31.5 kcal/mol and 45.9 °C.
In the case of GATCATAATAATGATC ((((((....)))))), the folding enthalpy in series [1] was -35.4 kcal/mol. Besides, the Tm in series [2] worked out at 45.4 °C.
For GATCATAATTATGATC ((((((....)))))), in that order: -42 kcal/mol and 47.8 °C.
For the sequence GATCATACAGATGATC ((((((....)))))), the folding enthalpy in series [1] is -35.8 kcal/mol. Also, in series [2], the Tm is 44.4 °C.
For GATCATACCAATGATC ((((((....)))))), in that order: -39.4 kcal/mol and 48.4 °C.
For GATCATACCCATGATC ((((((....)))))), in that order: -38.6 kcal/mol and 46.5 °C.
Regarding GATCATACTTATGATC ((((((....)))))), the folding enthalpy in series [1] was -37 kcal/mol. For the same sequence, the Tm in series [2] worked out at 48.5 °C.
GATCATAGGAATGATC ((((((....)))))): the folding enthalpy in series [1] is -26 kcal/mol. Further, in series [2], the Tm turned out to be 44.3 °C.
For GATCATATCAATGATC ((((((....)))))), in that order: -27.9 kcal/mol and 48.3 °C.
In the case of GATCATATCATGATC ((((((...)))))), the folding enthalpy in series [1] is -37.2 kcal/mol. In addition, the Tm in series [2] came to 50.4 °C.
On the same counts, the results for GATCATATCGATGATC ((((((....)))))) are -34.3 kcal/mol and 47.4 °C.
As for GATCATATCTATGATC ((((((....)))))), in series [1], the folding enthalpy was -41.6 kcal/mol. Moreover, in series [2], the Tm turned out to be 48.5 °C.
On the same counts, the results for GATCATATGAATGATC ((((((....)))))) are -31.7 kcal/mol and 45.7 °C.
For GATCATCAAATGATC ((((((...)))))), in that order: -25.1 kcal/mol and 41.1 °C.
Consider GATCATCAAGATGATC ((((((....)))))), for which the folding enthalpy in series [1] is -40.4 kcal/mol. Further, the Tm in series [2] stood at 49.8 °C.
On the same counts, the results for GATCATCACTATGATC ((((((....)))))) are -31.3 kcal/mol and 48.6 °C.
On the same counts, the results for GATCATCATAATGATC ((((((....)))))) are -36.3 kcal/mol and 47.1 °C.
For GATCATCATTATGATC ((((((....)))))), in that order: -34.6 kcal/mol and 46.8 °C.
Regarding GATCATCCATATGATC ((((((....)))))), the folding enthalpy in series [1] was -34.9 kcal/mol. Also, in series [2], the Tm was 47 °C.
Turning to GATCATCCCAATGATC ((((((....)))))), the folding enthalpy in series [1] was -36.2 kcal/mol. The Tm in series [2] was found to be 48.2 °C.
Consider GATCATCCGATGATC ((((((...)))))), for which the folding enthalpy in series [1] was -33.3 kcal/mol. Moreover, in series [2], the Tm was 46.8 °C.
Take GATCATCCGTATGATC ((((((....)))))): the folding enthalpy in series [1] is -38.9 kcal/mol. Further, the Tm in series [2] was 47.8 °C.
For the sequence GATCATCCTGATGATC ((((((....)))))), the folding enthalpy in series [1] was -41.7 kcal/mol. Moreover, in series [2], the Tm was determined as 54.5 °C.
For GATCATCGAATGATC ((((((...)))))), the folding enthalpy in series [1] is -25.6 kcal/mol. Also, in series [2], the Tm was 43.6 °C.
For GATCATCGAGATGATC ((((((....)))))), in that order: -45.2 kcal/mol and 54.2 °C.
Take GATCATCGGCATGATC ((((((....)))))): the folding enthalpy in series [1] is -32 kcal/mol. The Tm in series [2] is 44.7 °C.
On the same counts, the results for GATCATCTACATGATC ((((((....)))))) are -38.5 kcal/mol and 46.2 °C.
On the same counts, the results for GATCATCTCTATGATC ((((((....)))))) are -38.9 kcal/mol and 47.1 °C.
For GATCATCTGATGATC ((((((...)))))), in that order: -37.5 kcal/mol and 46.3 °C.
With GATCATGAATATGATC ((((((....)))))), the folding enthalpy in series [1] was -46.8 kcal/mol. In series [2], the Tm came to 54.5 °C.
Consider GATCATGATCATGATC ((((((....)))))), for which the folding enthalpy in series [1] is -52.3 kcal/mol. In addition, the Tm in series [2] worked out at 51.4 °C.
As for GATCATGATGATGATC ((((((....)))))), the folding enthalpy in series [1] was -32.3 kcal/mol. Moreover, in series [2], the Tm is 47.5 °C.
For the sequence GATCATGCAATGATC ((((((...)))))), in series [1], the folding enthalpy is -46 kcal/mol. Moreover, in series [2], the Tm worked out at 59.2 °C.
On the same counts, the results for GATCATGCATATGATC ((((((....)))))) are -55.8 kcal/mol and 55.4 °C.
For GATCATGCCCATGATC ((((((....)))))), in that order: -43 kcal/mol and 53.5 °C.
For GATCATGCGAAAGCAATC (((..(((....)))))), in that order: -9.85 kcal/mol and 22.5 °C.
Consider GATCATGCGCATGATC ((((((....)))))), for which, in series [1], the folding enthalpy was -57.1 kcal/mol. Further, the Tm in series [2] came out at 57.2 °C.
As for GATCATGCTAATGATC ((((((....)))))), in series [1], the folding enthalpy was -42.7 kcal/mol. Also, the Tm in series [2] worked out at 57.2 °C.
GATCATGCTATGATC ((((((...)))))): the folding enthalpy in series [1] was -27.9 kcal/mol. The Tm in series [2] worked out at 49.9 °C.
Take GATCATGGCTATGATC ((((((....)))))): the folding enthalpy in series [1] is -40.6 kcal/mol. For the same sequence, in series [2], the Tm was 53.7 °C.
In the case of GATCATGGTATGATC ((((((...)))))), the folding enthalpy in series [1] was -36.3 kcal/mol. Besides, the Tm in series [2] worked out at 48.9 °C.
On to GATCATGTAATGATC ((((((...)))))), for which the folding enthalpy in series [1] is -39.8 kcal/mol. Besides, in series [2], the Tm is 57.4 °C.
On the same counts, the results for GATCATGTCAATGATC ((((((....)))))) are -40 kcal/mol and 56.9 °C.
On the same counts, the results for GATCATTAATATGATC ((((((....)))))) are -37.1 kcal/mol and 45.5 °C.
On the same counts, the results for GATCATTAGAATGATC ((((((....)))))) are -28.6 kcal/mol and 45.8 °C.
In the case of GATCATTATATGATC ((((((...)))))), the folding enthalpy in series [1] was -40.2 kcal/mol. Further, the Tm in series [2] is 48.8 °C.
In the case of GATCATTCAGATGATC ((((((....)))))), the folding enthalpy in series [1] is -36.9 kcal/mol. In series [2], the Tm came to 46.9 °C.
Take GATCATTCGTATGATC ((((((....)))))): the folding enthalpy in series [1] was -33.3 kcal/mol. For the same sequence, the Tm in series [2] turned out to be 48.1 °C.
For the sequence GATCATTCTTATGATC ((((((....)))))), the folding enthalpy in series [1] is -40.9 kcal/mol. The Tm in series [2] turned out to be 48.6 °C.
For GATCATTGCAATGATC ((((((....)))))), in that order: -44.8 kcal/mol and 52.3 °C.
Take GATCATTGCTATGATC ((((((....)))))): the folding enthalpy in series [1] is -36 kcal/mol. In addition, in series [2], the Tm stood at 47.8 °C.
On the same counts, the results for GATCATTGGGATGATC ((((((....)))))) are -38.8 kcal/mol and 49.5 °C.
As to GATCATTGTATGATC ((((((...)))))), in series [1], the folding enthalpy is -30.9 kcal/mol. Moreover, the Tm in series [2] was found to be 49.5 °C.
With GATCATTTAAATGATC ((((((....)))))), the folding enthalpy in series [1] is -46.3 kcal/mol. In series [2], the Tm stood at 48.4 °C.
For GATCATTTCAATGATC ((((((....)))))), in that order: -42.2 kcal/mol and 52.3 °C.
Consider GATCATTTTAATGATC ((((((....)))))), for which the folding enthalpy in series [1] was -53.2 kcal/mol. Further, in series [2], the Tm was 53.6 °C.
As to GATCCAAAAATGGATC ((((((....)))))), in series [1], the folding enthalpy was -26.4 kcal/mol. Also, the Tm in series [2] was found to be 42.9 °C.
For GATCCAAACCTGGATC ((((((....)))))), in that order: -40.8 kcal/mol and 49.8 °C.
As for GATCCAAACGTGGATC ((((((....)))))), in series [1], the folding enthalpy was -37.4 kcal/mol. In series [2], the Tm came out at 49 °C.
On the same counts, the results for GATCCAAACTGGATC ((((((...)))))) are -43 kcal/mol and 50.4 °C.
